Screening data (PubChem BioAssay)
The list is not random: actives were taken first. Their share in the collection is about 4.1%.
KCNK3 inh: human KCNK3 channel inhibitors, primary screen, CHO cells, FluxOR thallium flux, B-score; Potassium channel subfamily K member 3 (Homo sapiens), O14649; FluxOR fluorescence; stronger effect = lower value; B-score at 10 µM; 0.84% of 340,000 active; AID 602410, 2012;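 active = B-score under library mean minus 4 SD, starting fluorescence ratio at most library mean plus 5 SD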;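 note: more negative B-score means stronger inhibition of thallium flux through KCNK3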
KCNQ1 block: inhibitors of human KCNQ1 channel, primary screen, cell-based, thallium flux, high-throughput | Potassium voltage-gated channel subfamily KQT member 1 (Homo sapiens), P51787 | CHO-K1 KCNQ1, FluxOR thallium flux fluorescence; stronger effect = higher value | B-score at 10 µM | 1.3% of 310,000 active | AID 2642, 2010;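 active = compounds whose thallium flux B-score, printed positive for inhibition, exceeds three library SD while starting fluorescence stays within three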;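 note: channel opened by potassium depolarization with thallium stimulus after 20 min compound exposure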
Cl transport mod: KCC2 cotransporter modulators, thallium flux, primary screen, cell-based, HEK293 KCC2, FluoZin-2 fluorescence, MLSMR; Solute carrier family 12 member 5 (Homo sapiens), Q9H2X9; KCC2 cells, thallium flux FluoZin-2 fluorescence; B-score of Tl+ flux slope (higher = more flux/activation; lower = inhibition) at 10 µM; 2.2% of 190,000 active;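 active = thallium flux slope and its plate-corrected score both differing from the plate sample mean at a set confidence after two filtering rounds, in either direction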;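 note: slope of fluorescence scaled to starting intensity during 10 to 20 s after thallium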
KCNK9 inh: KCNK9 potassium channel inhibitors, primary screen, HEK293 cells, thallium flux; B-score at 10 µM; 1.2% of 310,000 active; FluxOR thallium flux fluorescence; stronger effect = lower value; Potassium channel subfamily K member 9 (Homo sapiens), Q9NPC2;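 active = ratio B-score over 3 SD below the library mean, with starting fluorescence within 5 SD of its mean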;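 note: negative B-score means less thallium flux so channel inhibition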
KCNQ1 act: potentiators or activators of KCNQ1 channel, primary screen, cell-based, thallium flux, high-throughput; CHO-K1 KCNQ1, thallium flux FluxOR fluorescence; stronger effect = higher value; Potassium voltage-gated channel subfamily KQT member 1 (Homo sapiens), P51787; B-score at 10 µM; AID 2648, 2010; 0.35% of 310,000 active;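 active = fluorescence ratio B-score, a plate-corrected score, at least three library SD, with initial intensity B-score within 5 SD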
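assay system = CHO-K1 cells stably expressing KCNQ1 | medium = assay buffer, equal DMSO in all wells | timing = 37 °C overnight plating, 90-min dark dye load, 20-min compound pretreatment | measured by = kinetic FluxOR thallium fluorescence, 10-s 1-Hz baseline, 110-s post-stimulus read | measure = fluorescence change relative to baseline, converted to B score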
hERG rescue: hERG rescue from dofetilide block, primary screen, cell-based, CHO-hERG, FluxOR thallium flux, dofetilide IC70; 0.51% of 310,000 active; Voltage-gated inwardly rectifying potassium channel KCNH2 (Homo sapiens), Q12809; dofetilide IC70 present; activation (rescue from dofetilide block), less the hit threshold, % at 10 µM;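 active = activation above the mean of controls blocked by dofetilide plus 5 SD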;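 note: thallium influx through hERG after potassium depolarization seen as dye fluorescence rise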
Target sequence (Q12809 whole entry, looked up): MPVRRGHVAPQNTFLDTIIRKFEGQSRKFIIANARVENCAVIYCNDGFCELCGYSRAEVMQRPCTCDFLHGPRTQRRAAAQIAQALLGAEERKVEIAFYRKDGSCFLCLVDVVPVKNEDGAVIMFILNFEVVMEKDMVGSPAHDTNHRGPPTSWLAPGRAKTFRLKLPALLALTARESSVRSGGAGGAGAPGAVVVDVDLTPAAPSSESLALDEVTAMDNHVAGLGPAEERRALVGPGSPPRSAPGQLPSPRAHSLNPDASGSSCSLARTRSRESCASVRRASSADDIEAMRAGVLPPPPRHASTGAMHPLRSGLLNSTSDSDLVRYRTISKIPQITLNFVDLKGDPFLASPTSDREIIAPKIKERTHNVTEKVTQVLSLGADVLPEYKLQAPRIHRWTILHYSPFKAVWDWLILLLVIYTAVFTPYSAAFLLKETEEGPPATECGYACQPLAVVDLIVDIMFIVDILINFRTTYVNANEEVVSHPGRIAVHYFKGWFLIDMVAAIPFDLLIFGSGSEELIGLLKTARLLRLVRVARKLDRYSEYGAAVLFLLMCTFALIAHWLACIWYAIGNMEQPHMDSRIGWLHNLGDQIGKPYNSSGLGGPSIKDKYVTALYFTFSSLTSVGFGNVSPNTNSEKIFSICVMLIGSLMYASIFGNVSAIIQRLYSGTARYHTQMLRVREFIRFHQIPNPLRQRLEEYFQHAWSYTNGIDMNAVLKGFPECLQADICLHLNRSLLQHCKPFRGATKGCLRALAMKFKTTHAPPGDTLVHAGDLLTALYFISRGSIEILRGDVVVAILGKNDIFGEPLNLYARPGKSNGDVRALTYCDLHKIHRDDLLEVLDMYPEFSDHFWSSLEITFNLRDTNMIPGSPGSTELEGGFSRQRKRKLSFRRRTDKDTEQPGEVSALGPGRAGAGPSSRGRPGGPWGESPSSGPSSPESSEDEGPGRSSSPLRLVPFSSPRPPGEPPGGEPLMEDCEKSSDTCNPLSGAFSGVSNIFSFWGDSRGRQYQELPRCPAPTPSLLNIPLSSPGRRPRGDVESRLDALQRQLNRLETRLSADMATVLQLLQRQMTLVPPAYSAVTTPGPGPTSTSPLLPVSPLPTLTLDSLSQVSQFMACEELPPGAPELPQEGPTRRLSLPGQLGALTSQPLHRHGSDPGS
KCC2 secondary: KCC2 modulators in sodium-free buffer, confirmation, cell-based, HEK293 KCC2, thallium flux, secondary assay | shares compounds with Cl transport mod | FluoZin2 fluorescence; stronger effect = higher value | normalised thallium flux (F/F0 slope) at 10 µM | 15% of 3,700 active | AID 1713, 2009;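 active = thallium flux slope above the same plate's solvent-only control mean plus 3 SD; inconclusive = the two replicate wells disagree; inactive = no significant difference from solvent-only control wells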
KCC2 bumet counter: thallium flux persisting under bumetanide in KCC2 cells, confirmation, counter-screen for KCC2 modulator project, cell-based, HEK293 KCC2, FluoZin2, secondary assay 3 | shares compounds with Cl transport mod | HEK293-KCC2 + bumetanide/ouabain; stronger effect = higher value | normalized thallium flux at 10 µM | 49% of 3,700 active;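 active = thallium entry rate above the same plate's blocked-transporter control wells by more than 3 SD; inconclusive = the two repeat wells disagree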;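 note: raw slope of fluorescence over initial fluorescence between 10 and 20 s after thallium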
KCC2 secondary2: KCC2 modulators without ouabain present, confirmation, cell-based, HEK293 KCC2, thallium flux, FluoZin2, secondary assay 2; normalized thallium flux at 10 µM; 23% of 3,700 active; thallium flux FluoZin2 fluorescence; actives lie on both sides; F/F0 rise rate, 10–20 s post-thallium; shares compounds with Cl transport mod;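 active = thallium flux slope more than 3 SD above or below the plate's solvent-only control mean, mostly below; inconclusive = the two repeat wells disagreed; inactive = no significant shift from solvent-only controls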
HEK counter1: thallium flux modulation in parental HEK cells, confirmation, counter-screen for KCC2 modulator project, cell-based, counterscreen 1; shares compounds with Cl transport mod; HEK293 parental cells, thallium flux FluoZin2, ouabain; baseline-ratio fluorescence slope, 10–20 s after thallium; thallium flux rate (normalised fluorescence) at 10 µM; 46% of 3,700 active;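 active = thallium flux rate significantly above the same plate's solvent-only control wells, beyond their mean plus 3 SD; inconclusive = the two replicate wells gave conflicting results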
KCC2 ouabain: KCC2 inhibitors and activators, ouabain retest, confirmation, HEK-KCC2 cells | shares compounds with Cl transport mod | HEK293-KCC2, thallium flux FluoZin2 fluorescence; bidirectional: low = inhibitor, high = activator | raw Tl+ flux slope (below DMSO = inhibition, above = activation) at 10 µM | 48% of 3,700 active;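 active = thallium flux slope beyond 3 SD from same-plate DMSO control mean in most replicates, usually higher, sometimes lower; inconclusive = repeat tests gave conflicting results; inactive = no significant difference from controls in most replicates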;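 note: slope of initial-normalized fluorescence between seconds 10 and 20 after thallium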
HEK counter2: native HEK Tl+ uptake effects, second counter-screen – HEK cells, counterscreen 2, counter-screen for KCC2 modulator project, confirmation; shares compounds with Cl transport mod; HEK293 parental, thallium flux FluoZin-2 fluorescence slope; thallium flux slope at 10 µM; 33% of 3,700 active; AID 1718, 2009;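 active = thallium flux slope above the same plate's solvent-control mean plus 3 SD in both duplicate wells; inconclusive = duplicate wells that disagreed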;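 note: run without ouabain in cells lacking the KCC2 cotransporter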
Hits are given with their value; – = inactive; ? = inconclusive; · = no result given.

SMILES	KCNK3 inh	KCNQ1 block	Cl transport mod	KCNK9 inh	KCNQ1 act	hERG rescue	KCC2 secondary	KCC2 bumet counter	KCC2 secondary2	HEK counter1	KCC2 ouabain	HEK counter2
Cn1nccc1C(=O)OCC(=O)Nc1nc(-c2ccccc2)cs1	–	–	-5.3	–	–	–	–	–	0.022	–	–	–
Cc1scc(-c2n[nH]c(=S)n2C(C)c2ccccc2)c1C (configuration not stated)	–	–	7.7	–	–	–	–	0.04	–	0.011	?	?
CC(=O)c1cccc(NC(=S)NC(=O)c2ccccc2Br)c1	–	–	7	–	–	–	0.014	0.076	–	0.017	?	0.013
Cc1ccc(Cn2c(=S)[nH]c3ccc(N4CCOCC4)cc3c2=O)o1	–	–	13.9	–	–	–	–	0.00977	–	?	–	–
Cc1ncccc1C(=O)N1CCCC(CNC(=O)c2ccc(-c3ccccc3)cc2)C1 (configuration not stated)	–	–	-4.4	–	–	–	–	–	?	–	0.017	–
O=c1c2ccccc2nc(-c2ccc(Cl)c(Cl)c2)n1O	–	–	35	–	37	21	0.018	0.11	?	0.062	0.083	0.023
CCCCN(CCCC)CCCN1CC(=O)N2[C@@H](Cc3c([nH]c4ccccc34)C2(C)C)C1=O	–	–	·	–	–	–	·	·	·	·	·	·
CCn1ncc(Cl)c1C(=O)NC(=S)Nc1c(C)cc(C)cc1[N+](=O)[O-]	–	–	85	–	–	5.8	0.033	0.15	0.044	0.076	0.072	0.026
O=S(=O)(Nc1ccccc1N1CCCCC1)c1ccc(F)cc1F	–	–	18.9	–	–	–	0.013	0.0376	–	0.0118	–	0.0116
C#Cc1ccc(CN2CCC(Oc3cc(C(=O)NC4CC4)ccc3OC)CC2)cc1	–	–	·	–	–	–	·	·	·	·	·	·
O=S1(=O)C=C(SCc2ccc(F)cc2)Nc2ccccc21	–	–	-4.3	–	–	–	–	–	–	–	0.027	–
COc1ccccc1C(=O)N/N=C/c1ccc(Cl)s1	–	–	–	–	–	–	·	·	·	·	·	·
CC(C)(C)C1C/C(=C/c2ccccn2)C(=O)/C(=C/c2ccccn2)C1 (configuration not stated)	–	–	-3.4	–	–	–	–	0.0094	–	0.0095	–	?
O=C(NCCO)N1c2ccccc2Sc2ccccc21	–	–	·	–	–	–	·	·	·	·	·	·
COc1ccccc1C(C)NC(=O)CCC(=O)N1CCN(S(=O)(=O)c2ccc(Cl)cc2)CC1 (configuration not stated)	–	·	·	·	·	·	·	·	·	·	·	·
COc1ccc(OC)c(-c2nn(-c3ccccc3)cc2C(=O)NCC(c2ccco2)N2CCCC2)c1 (configuration not stated)	–	·	·	·	·	·	·	·	·	·	·	·
COc1ccc(CNc2oc(COc3ccc(Cl)cc3)nc2C#N)cc1	–	–	–	–	–	–	·	·	·	·	·	·
Cc1nc2ccccc2c2c1C(=O)N(c1ccc(C(=O)O)cc1)C2=O	–	–	–	–	–	–	·	·	·	·	·	·
Cc1ccc(NC(=O)C2CCN(S(=O)(=O)c3ccc(C(C)(C)C)cc3)CC2)cc1S(=O)(=O)N1CCOCC1	–	·	·	·	·	·	·	·	·	·	·	·
Cc1ccc(C2=NNC(c3cccc(F)c3)S2)cc1 (configuration not stated)	–	–	10	–	–	–	–	?	–	–	–	?
CCOC(=O)Nc1ccc2c(c1)N(C(=O)CCN(C)C)c1ccccc1S2	–	–	–	–	–	–	·	·	·	·	·	·
CC(=O)CCCCn1c(=O)c2c(ncn2C)n(C)c1=O	–	–	–	–	–	–	·	·	·	·	·	·
NS(=O)(=O)c1ccc(NCc2ccccc2OCc2ccc(F)cc2)cc1	–	–	–	–	–	–	·	·	·	·	·	·
CCc1nnc2c(N(C)S(=O)(=O)c3ccc(C)cc3)nc3ccccc3n12	–	–	·	–	–	–	·	·	·	·	·	·
O=C(Nc1cc(S(=O)(=O)N2CCCCC2)ccc1Cl)c1ccccc1NS(=O)(=O)c1ccc(F)cc1	–	–	-4.8	–	–	–	–	–	?	–	?	–
SMILES	KCNK3 inh	KCNQ1 block	Cl transport mod	KCNK9 inh	KCNQ1 act	hERG rescue	KCC2 secondary	KCC2 bumet counter	KCC2 secondary2	HEK counter1	KCC2 ouabain	HEK counter2
COCCn1nnnc1C(c1ccccc1OC)N1CCN(C(=O)c2ccco2)CC1 (configuration not stated)	–	–	·	–	–	–	·	·	·	·	·	·
Cc1cccc(NC(=S)Nc2cccc(C(F)(F)F)c2)n1	–	–	–	–	–	–	·	·	·	·	·	·
CC(=O)Nc1cccc(NC(=O)c2ccc3c(c2)CCN3S(=O)(=O)c2ccccc2)c1	–	–	·	–	–	–	·	·	·	·	·	·
CC1CCN(c2c(NCC3CCC(C(=O)NCCc4ccccc4)CC3)c(=O)c2=O)CC1 (configuration not stated)	–	–	-4.7	–	–	–	–	–	?	–	–	–
CC1CCC(C(=O)NNC(=O)c2cc(-c3ccco3)[nH]n2)CC1 (configuration not stated)	–	–	-2.9	–	–	–	–	–	–	?	?	–
CC(Oc1ccc(Cl)cc1Cl)c1ccnc(N)n1 (configuration not stated)	–	–	-2.91	–	–	–	–	–	–	–	–	–
Cc1cccc(NC(=O)CN2CCN(C(=O)c3c(C)nn(Cc4ccccc4)c3C)CC2)c1C	–	·	·	·	·	·	·	·	·	·	·	·
